What all share (format): cell-based, mouse
Series [1] has as its system HT22 cells. Put plainly: Cell morphology by phase contrast microscopy. To be noted: 50 μM peptide or 2 mM glutamate (positive control), 24 h.
In another series the test system is AIF. Put plainly: AIF nuclear translocation by immunocytochemistry. As to conditions: HT22 cells, 2 mM glutamate alone for up to 18 h.
Series [2] has as its system HT22 cells. Put plainly: TUNEL assay of glutamate-induced oxytosis. To be noted: 2 mM glutamate alone for 18 h, normalized by nuclei count.
Series [3] deals with HT22 cells. Briefly: Immunofluorescent staining of ssDNA. To be noted: 2 mM glutamate alone for 18 h. A digest of the protocol: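 HT22 cells on cover glass (5 × 10⁴ cells/well, 24 h) exposed to 2 mM L-glutamate in fresh medium for 18 h. Fixed in 4% paraformaldehyde (pH 7.4, 4 °C, 30 min), acetone-permeabilised, goat-serum blocked. Rabbit anti-ssDNA (1:200, 4 °C overnight), Alexa 594 secondary with DAPI. Confocal imaging; ssDNA-positive cells counted over total nuclei. At least three repeats, mean ± SD, ANOVA/Tukey-Kramer.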

Regarding `N[C@@H](CCC(=O)O)C(=O)O` [glutamate, L-glutamate], in the series on HT22 cells [1], the cell morphology result is “induced cell detachment and shrinkage”. In addition, the AIF localization result in the series on AIF was “induced diffuse localization of AIF in both cytoplasm and nucleus”. The TUNEL-positive cells entry in the series on HT22 cells [2] was “up to 73%”. Besides, in the series on HT22 cells [3], the ssDNA-positive cells is recorded as 40%.

The values are drawn from publication PMC8374356 (Biochemistry and Biophysics Reports, 2021).
